Here are results for 7 compounds from ChEMBL document CHEMBL3351942, “Rexinoids isolated from Sophora tonkinensis with a gene expression profile distinct from the synthetic rexinoid bexarotene” (J Nat Prod, 2014).

Each structure is given as a SMILES string. The source made the active and inactive calls. The rule behind the calls is not given here.

Assay [1] has as its target T1, Retinoic acid receptor RXR-alpha (Homo sapiens) (UniProt P19793).
T1 sequence (whole entry): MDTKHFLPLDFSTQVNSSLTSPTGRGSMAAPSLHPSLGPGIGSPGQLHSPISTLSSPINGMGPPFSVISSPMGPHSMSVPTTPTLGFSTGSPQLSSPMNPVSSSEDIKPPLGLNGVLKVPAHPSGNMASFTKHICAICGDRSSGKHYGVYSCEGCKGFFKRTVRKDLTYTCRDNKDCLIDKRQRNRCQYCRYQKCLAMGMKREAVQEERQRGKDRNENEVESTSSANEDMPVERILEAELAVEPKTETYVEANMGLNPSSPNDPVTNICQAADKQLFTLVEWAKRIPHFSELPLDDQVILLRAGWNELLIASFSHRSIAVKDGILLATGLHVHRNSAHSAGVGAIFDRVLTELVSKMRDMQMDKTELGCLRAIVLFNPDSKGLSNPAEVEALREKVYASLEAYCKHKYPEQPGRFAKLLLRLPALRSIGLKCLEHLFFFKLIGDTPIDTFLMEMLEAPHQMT
The experiment in a line: (§1) Agonist activity at human RXR-alpha expressed in HEK293 cells coexpressing with pCMX-beta-gal after 24 to 48 hrs by luciferase reporter gene assay. In kind it is cell-based. Summed up: (§2)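 HEK293 cells transfected by calcium phosphate with 60 ng pCMX-hRXR-α, 150 ng CRBPII-tk-Luc and 30 ng pCMX-β-gal plus carrier pUC18 (600 ng DNA per well). After 8 h the cells were washed and exposed to compound in medium with 10% FBS for 24−48 h. Luciferase was normalized to β-galactosidase. Triplicate or quadruplicate; representative of three independent experiments; EC50 from dose-response.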
On the technique in general: A reporter such as luciferase makes a cellular process visible.

For assay [2], the target named is T1, Retinoic acid receptor RXR-alpha (Homo sapiens). The experiment in a line: Agonist activity at human RXR-alpha expressed in HEK293 cells coexpressing with pCMX-beta-gal at 10 uM after 24 to 48 hrs by luciferase reporter gene assay. In kind it is cell-based.
Assay [3] deals with RAW264.7. The experiment in a line: Activation of RXR/LXR heterodimer in mouse RAW264.7 cells assessed as increase in ABCA1 mRNA level at 1 uM by quantitative RT-PCR analysis. In kind it is cell-based. Summed up: (§3)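 RAW264.7 macrophages in DMEM/10% FBS, exposed 24 h with or without LXR agonist T0901317; ABCA1 mRNA by SYBR green qRT-PCR, β-actin-normalized, fold vs vehicle; means ± SD of three determinants, one of three independent experiments; one-way ANOVA, Bonferroni.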

The subject of assay [4] is RAW264.7. The experiment in a line: Activation of RXR/LXR heterodimer in mouse RAW264.7 cells assessed as potentiation of T0901317-induced increase in ABCA1 mRNA level at 1 uM by quantitative RT-PCR analysis. In kind it is cell-based. A digest of the protocol:
as §3

The test system of assay [5] is F9. In words: Activation of RXR/RAR heterodimer in mouse F9 cells assessed as increase in CYP26A1 mRNA level at 1 uM by quantitative RT-PCR analysis. In kind it is cell-based. Summed up:
(§4)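 F9 teratocarcinoma cells on 0.2% gelatin-coated dishes in DMEM/10% FBS; 24 h exposure with or without atRA (0.1 μM). CYP26A1 mRNA by qRT-PCR normalized to β-actin, fold vs vehicle; means ± SD of three determinants, one of three experiments; ANOVA/Bonferroni.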

Assay [6] concerns F9. In words: Activation of RXR/RAR heterodimer in mouse F9 cells assessed as increase in CYP26A1 mRNA level at 1 uM by quantitative RT-PCR analysis in presence of atRA. In kind it is cell-based. Summed up:
as §4

The species named for assay [7] is Homo sapiens. In words: Activation of RXR/VDR heterodimer in human hepatoma cells assessed as increase in CYP24A1 mRNA level at 1 uM by quantitative RT-PCR analysis. In kind it is cell-based. Summed up: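 HLE hepatoma cells treated 24 h with or without VD3 (0.1 μM); CYP24A1 mRNA by SYBR green qRT-PCR normalized to β-actin (delta-delta Ct), fold over vehicle; means ± SD of three determinants, representative of three experiments.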

The subject of assay [8] is 3T3-L1. In words: Activation of PPARgamma/RXR heterodimer in mouse 3T3-L1 cell assessed as induction of adipogenesis at 1 uM after 6 days by Oil red O-staining. In kind it is cell-based. Summed up: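 3T3-L1 cells grown to confluence, 2 days later induced 48 h with 10% FBS, 5 μg/mL insulin, 0.25 μM dexamethasone, 0.5 mM IBMX, then 48 h insulin-only medium; compounds in DMSO added to postdifferentiation medium for 4 days. Formalin-fixed (10%, 1 h, RT), stained with Oil red O, washed, visualized.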

A short description of assay [9]: Activation of LXR in mouse C2C12 cells assessed as induction of lipoprotein lipase mRNA expression at 1 uM after 24 hrs by quantitative RT-PCR analysis. In kind it is cell-based. Summed up:
(§5)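 C2C12 myoblasts grown in DMEM/10% FBS, differentiated at confluence in 2% horse serum, medium changed every other day for 5 days; myotubes treated 24 h with or without T0901317 (1 μM). Total RNA, DNase-treated, oligo(dT) RT from 0.5 μg, SYBR green qPCR; normalized to β-actin (delta-delta Ct), fold over vehicle; mean ± SD of four determinants, one of two experiments.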

Assay [10] is described as follows: Activation of LXR in mouse C2C12 cells assessed as induction of lipoprotein lipase mRNA expression at 1 uM after 24 hrs in presence of T0901317 by quantitative RT-PCR analysis. In kind it is cell-based. Summed up: as §5
Assay [11] in a line: Activation of LXR in mouse C2C12 cells assessed as induction of SREBP1 mRNA expression at 1 uM after 24 hrs in presence of T0901317 by quantitative RT-PCR analysis. In kind it is cell-based. A digest of the protocol: as §5
A short description of assay [12]: Activation of LXR in mouse C2C12 cells assessed as induction of FAS mRNA expression at 1 uM after 24 hrs in presence of T0901317 by quantitative RT-PCR analysis. In kind it is cell-based. A digest of the protocol: as §5
The nature of assay [13]: Activation of LXR in mouse C2C12 cells assessed as induction of ApoD mRNA expression at 1 uM after 24 hrs in presence of T0901317 by quantitative RT-PCR analysis. In kind it is cell-based. Summed up:
as §5

Assay [14] is described as follows: Activation of LXR in mouse C2C12 cells assessed as induction of ABCA1 mRNA expression at 1 uM after 24 hrs in presence of T0901317 by quantitative RT-PCR analysis. In kind it is cell-based. A digest of the protocol:
as §5

Assay [15] in a line: Activation of LXR in mouse C2C12 cells assessed as induction of ApoE mRNA expression at 1 uM after 24 hrs in presence of T0901317 by quantitative RT-PCR analysis. In kind it is cell-based. Summed up: as §5
The target of assay [16] is T2, Peroxisome proliferator-activated receptor delta (Mus musculus) (UniProt P35396).
T2 sequence (whole entry): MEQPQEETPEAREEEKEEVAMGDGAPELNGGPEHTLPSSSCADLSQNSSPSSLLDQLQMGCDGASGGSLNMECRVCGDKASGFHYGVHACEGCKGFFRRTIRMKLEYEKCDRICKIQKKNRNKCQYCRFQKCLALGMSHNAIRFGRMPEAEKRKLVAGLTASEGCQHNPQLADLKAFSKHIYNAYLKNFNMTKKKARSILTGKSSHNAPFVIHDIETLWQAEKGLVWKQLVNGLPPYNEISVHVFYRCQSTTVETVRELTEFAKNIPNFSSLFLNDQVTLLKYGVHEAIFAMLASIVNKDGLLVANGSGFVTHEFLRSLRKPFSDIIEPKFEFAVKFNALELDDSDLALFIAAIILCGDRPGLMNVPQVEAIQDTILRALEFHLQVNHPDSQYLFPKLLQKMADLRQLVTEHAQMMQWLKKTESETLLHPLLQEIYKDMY
In words: Activation of PPARdelta in mouse C2C12 cells assessed as induction of ANGPTL4 mRNA expression at 1 uM after 24 hrs by quantitative RT-PCR analysis. In kind it is cell-based. Summed up:
(§6)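 Differentiated C2C12 myotubes (2% horse serum, 5 days) exposed 24 h with or without PPARδ agonist GW501516 (1 μM). mRNA quantified by SYBR green real-time RT-PCR, normalized to β-actin by delta-delta Ct, and expressed as fold induction vs vehicle; means ± SD of four determinants from one of two independent experiments; one-way ANOVA with Bonferroni.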

Assay [17] addresses T2, Peroxisome proliferator-activated receptor delta (Mus musculus). In words: Activation of PPARdelta in mouse C2C12 cells assessed as induction of FABP3 mRNA expression at 1 uM after 24 hrs by quantitative RT-PCR analysis. In kind it is cell-based. Summed up:
as §6

The target is the same in assay [18]. The experiment in a line: Activation of PPARdelta in mouse C2C12 cells assessed as induction of CPT1A mRNA expression at 1 uM after 24 hrs by quantitative RT-PCR analysis. In kind it is cell-based. A digest of the protocol:
as §6

Assay [19] has the same target. In words: Activation of PPARdelta in mouse C2C12 cells assessed as induction of FABP3 mRNA expression at 1 uM after 24 hrs in presence of GW501516 by quantitative RT-PCR analysis. In kind it is cell-based. A digest of the protocol: as §6
Assay [20] deals with T3, Retinoic acid receptor RXR-alpha (Homo sapiens, UniProt P19793).
T3 sequence (P19793 whole entry): T1 sequence (whole entry)
Described as §1. In kind it is cell-based. A digest of the protocol: as §2

Assay [21] deals with T1, Retinoic acid receptor RXR-alpha (Homo sapiens). The experiment in a line: Agonist activity at human RXR-alpha expressed in HEK293 cells coexpressing with pCMX-beta-gal at 10 uM after 24 to 48 hrs by luciferase reporter gene assay in presence of PA452 pan-antagonist. In kind it is cell-based. Summed up:
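RXRα reporter in HEK293: cotransfected with RXRα expression vector, luciferase reporter and pCMX-β-gal. Eight hours after transfection, cells were treated with test compound at 10 μM with or without the RXR pan-antagonist PA452 (10 μM). Luciferase was normalized to β-galactosidase. Means ± SD of three determinants; representative of three experiments; one-way ANOVA with Bonferroni's t-test.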

For assay [22] the target is unchanged. In words: Binding affinity to RXRalpha (unknown origin) by receptor-SRC1 cofactor complex formation assay. Summed up:
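Ligand-dependent binding of RXR isotype to coactivator SRC-1 in an NR cofactor kit, detected with HRP-conjugated anti-RXR antibody at OD450. The full agonist CD3254 defined 100% and vehicle 0%. Efficacy was taken as maximum B/Bmax% and potency as EC50.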

Consider `CC(C)CCC[C@@H](C)CCC[C@@H](C)CCCC(C)CC(=O)O` (stereo partly specified), for which the ED50 in assay [1] was determined as 3 µM.

The compound `C=C1C(=O)O[C@H]2C[C@@H](C)[C@@H]3C=CC(=O)[C@@]3(C)[C@@H](OC(C)=O)[C@H]12` yielded an ED50 in assay [1] of 4.9 µM.

The compound `C=CCc1ccc(O)c(-c2ccc(O)c(CC=C)c2)c1` came in with an ED50 in assay [1] of 11.8 µM.

For `CC/C=C\C/C=C\C/C=C\C/C=C\C/C=C\C/C=C\CCC(=O)O`, the ED50 in assay [1] turned out to be 50 µM.

For the compound `CC(C)=CCc1cc([C@@H]2CC(=O)c3ccc(O)c(CC=C(C)C)c3O2)cc(CC=C(C)C)c1O`, the result in assay [2] was inactive.

Consider `C=C(c1ccc(C(=O)O)cc1)c1cc2c(cc1C)C(C)(C)CCC2(C)C`, for which the result in assay [3], in assay [4], in assay [5], in assay [6], in [7] and in assay [8] was Active. For the same compound, the outcome in assay [11], in assay [12], in assay [13], in assay [14], in [15] and in assay [16] was Active. In addition, the outcome in assay [17], in assay [18] and in assay [19] was Active. Moreover, the result in [9] and in assay [10] was inactive.

Take `CC(C)=CCc1cc([C@@H]2CC(=O)c3ccc(O)c(CC=C(C)C)c3O2)cc2c1OC(C)(C)C(O)C2` (stereo partly specified): the Activity entry in assay [1] was “Dose-dependent effect”. This compound also had an EC50 in assay [20] of 0.78 µM. Further, the result in assay [21] and in assay [22] was inactive.

For orientation: EC50 means the concentration at which the effect is half-maximal. High values mean weaker potency, low ones greater potency.
